Bioassay records as filed in PubChem BioAssay.
Lmaj promast: Leishmania major promastigote growth inhibition; Leishmania major promastigotes, resazurin fluorescence viability; inhibition, % at 10 µM; 200,000 compounds, 9% hits; in the data active = inhibition above about 50%;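 note: promastigotes grown with compound for 44 hours at 28 °C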
Autophagy mod: autophagy modulation, high-content screen. calls only at 10 µM (by protocol). MEF GFP-LC3 puncta imaging; test concentration mostly 10 µM. 190,000 compounds, 0.98% hits. AID 463193;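 active = percentage of spot-positive cells more than 3 SD above its plate mean, without a fluorescence outlier flag or 80% toxicity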
CHOP inh: inhibitors of CHOP induction in ER stress response; CHO-K1 CHOP-promoter luciferase, tunicamycin-induced, 15-18 h; inhibition, % at 10 µM; 220,000 compounds, 3.8% hits; AID 2732;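 active = compounds that reduced the stress-induced luciferase reporter signal by more than about 70% of percent inhibition, limit read from the data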
MT stabilizer: microtubule stabilization, imaging screen; 200,000 compounds, 0.83% hits; % tubulin-high responders, % at 10 µM; HeLa tubulin immunostaining HCS, 24 h; share of cells brighter than vehicle mean+2SD;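 active = plate Z-score above 3 for both tubulin-high and condensed-nucleus cell shares, with cell loss under 80%, at 10 µM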;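 note: anti alpha tubulin signal scored within the nucleus-defined area of each cell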
bCat nuc transl: beta-catenin nuclear translocation modulation; HeLa beta-catenin nuclear translocation, immunofluorescence imaging; nuclear translocation activity, % at 5 µM; AID 1665; 190,000 compounds, 0.3% hits;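 active = nuclear translocation activity above 50% at 5 µM, with a well cell count of 50 or more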;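 note: per-cell ratio of nuclear to cytoplasmic median beta-catenin stain intensity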
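assay system = human HeLa cells, endogenous beta-catenin | times = compound treatment 24 h, 37°C, 5% CO2 | detection = Anti-beta-catenin immunofluorescence on PFA-fixed, Triton-permeabilized cells, DAPI nuclei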
Dynein transport: blocks dynein driven cargo transport along microtubules; 3617.4 mouse cells, GR-EGFP nuclear translocation imaging; test concentration mostly 20 µM; stimulated with dexamethasone, 1 µM; hits give low values; 220,000 compounds, 0.47% hits; AID 1381; z-score, hits read low;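 active = plate z-score of nuclear minus cytoplasmic receptor signal below a set negative limit, without overly bright fluorescence or cell loss, cut at about -3.5 in these data, passing the limit was not always enough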;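 note: z-score of nuclear minus cytoplasmic ring GR-EGFP intensity difference per well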
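medium = tetracycline-free induction medium containing charcoal-stripped FBS | probe or stimulus = dexamethasone, 1.0 µM final | timing = 48 h induction, then 1 h compound, then 30 min agonist, 37 °C | detection = automated 10x imaging of fixed Hoechst-stained cells | read-out basis = nuclear versus cytoplasmic GR-EGFP signal, averaged per well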
CHOP confirm: confirmation of CHOP induction inhibitors; shares compounds with CHOP inh; CHO-CHOP promoter luciferase reporter, tunicamycin-induced, luminescence; inhibition, % at 10 µM; 2,100 compounds, 45% hits;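 active = mean of three repeat readings of reporter signal inhibition above a set limit, cut at about 70% in these data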
Numbers stand for hits; n = inactive; u = inconclusive; x = no result shown; + = active, no number. The list is not random: actives were taken first. Their share in the collection is about 12%.

SMILES	Lmaj promast	Autophagy mod	CHOP inh	MT stabilizer	bCat nuc transl	Dynein transport	CHOP confirm
S=C(Nc1ccc(Cl)c(Cl)c1)NC1CCN(Cc2ccccc2)CC1	95	+	105	n	n	x	n
Cc1ccc(C(C(=O)NC2CCCCC2)N(C(=O)Cc2c[nH]c3ccccc23)c2ccccc2C)o1 (stereo unspecified)	n	n	100	n	n	n	86
CCn1c(C)nc2cc(-c3nc4n(n3)Cc3ccccc3-4)ccc21	n	n	x	n	n	n	138.5
Cc1ccc(C)c(N2CCN(C(=O)CN3C(=S)NC(C)(C)CC3C)CC2)c1 (stereo unspecified)	n	n	n	n	n	n	x
Cc1ccc2nc(-c3ccc(-c4ccccn4)s3)cn2c1	x	x	n	x	n	n	x
O=C(CC(Nc1ccccc1)C(=O)O)c1ccccc1 (stereo unspecified)	x	x	n	x	n	x	x
COc1ccc(COCC(O)CN2CC(C)OC(C)C2)cc1OC (stereo unspecified)	n	n	n	n	n	n	x
O=C(CN1c2ccccc2Sc2ccccc21)NNC(=O)Nc1cccc(Cl)c1	x	x	103.1	x	n	n	117.5
CC(C)(C)C1CCC(C(=O)OCC(=O)N2CCOCC2)CC1 (stereo unspecified)	n	n	n	n	n	n	x
CCOc1ccc(-c2nc(N)ncc2Oc2ccccc2Br)c(O)c1	n	n	106	n	x	n	n
CCc1ccc(-c2nc(SCC(=O)N3CCOCC3)n[nH]2)cc1	n	n	n	n	n	n	x
S=C(N/N=C/c1cccc2ccccc12)Nc1cccc(Cl)c1	x	x	n	x	n	n	x
Cc1ccc(NC(=O)c2nc[nH]c2C(=O)N[C@@H](C)C(=O)OC(C)(C)C)cc1	x	x	97	x	n	n	78
CCCNC(=O)NC(=O)CSc1cccc(C(F)(F)F)c1	n	n	n	n	n	n	x
CC[C@@H](C)[C@H](NC(=O)OC(C)(C)C)c1nnc(S(=O)(=O)Cc2cc(C)ccc2C)o1	n	n	115	n	n	n	123
CCOc1cc(N2CCOCC2)c(OCC)cc1NC(=O)c1cc(-c2ccco2)nc2ccccc12	n	u	105.3	n	n	n	n
CCc1ccc(OCC(=O)NNC(=O)Cc2cccs2)cc1	n	n	n	n	n	n	x
COc1ccc2[nH]c(=O)c(CN(C3CCCCC3)C(c3nnnn3Cc3ccco3)C(C)C)cc2c1 (stereo unspecified)	65	n	102	n	n	n	n
O=C1c2ccc3c4c(ccc(c24)C(=O)N1c1cccc(O)c1)C(=O)N(c1cccc(O)c1)C3=O	x	x	101	x	n	n	86
CC(C)(C)c1ccc(-c2noc(CCC(N)=O)n2)cc1	n	n	100	n	n	n	113
Cc1ccn2cc(-c3cc4ccccc4oc3=O)nc2c1	n	n	105.4	n	n	n	87.5
Cc1cc(N2C(=O)C=CC2=O)c([N+](=O)[O-])cc1C	n	n	107.7	n	x	-6.27	n
c1ccc(-c2cn(-c3ccccc3)c3[n+]2CCCS3)cc1	x	x	n	x	n	n	x
Cc1nc2ncnn2c(C)c1Cc1cccc(C(F)(F)F)c1	n	n	n	n	n	n	x
C=Cn1nc(C)c2ccccc2c1=O	n	n	n	n	x	n	x
SMILES	Lmaj promast	Autophagy mod	CHOP inh	MT stabilizer	bCat nuc transl	Dynein transport	CHOP confirm
O=C(Nc1ccc2c(c1)OCCO2)c1cc(-c2ccccn2)nc2ccc(Br)cc12	n	+	101	n	n	n	n
C/C(=N\Nc1nc2ccccc2[nH]1)c1ccc([N+](=O)[O-])cc1	x	x	102.3	x	n	n	n
Cc1n[nH]c(=S)n1/N=C/c1ccccc1OCc1ccc(Cl)cc1Cl	n	n	102	n	n	n	n
O=[N+]([O-])c1ccc(-c2nc(C(Cl)Cl)c3ccccc3n2)cc1	x	x	104.6	x	n	n	123.8
O=c1nc(Nc2ccc(OCc3ccccc3)cc2)sc2ncccc12	n	n	101.7	n	n	n	n
CCN(CC)C(=O)C(Sc1ccccc1)c1ccccc1 (stereo unspecified)	n	n	n	n	n	n	x
